The values that follow come from ChEMBL document CHEMBL1139009, “Analogues of neurohypophyseal hormones, oxytocin and arginine vasopressin, conformationally restricted in the N-terminal part of the molecule” (J Med Chem, 2006).

A word on the pA2: it is the negative logarithm of the molar antagonist concentration that doubles the agonist concentration needed for the same response.

The target in one assay is T1, Oxytocin receptor (Rattus norvegicus) (UniProt P70536).
T1 sequence (whole entry): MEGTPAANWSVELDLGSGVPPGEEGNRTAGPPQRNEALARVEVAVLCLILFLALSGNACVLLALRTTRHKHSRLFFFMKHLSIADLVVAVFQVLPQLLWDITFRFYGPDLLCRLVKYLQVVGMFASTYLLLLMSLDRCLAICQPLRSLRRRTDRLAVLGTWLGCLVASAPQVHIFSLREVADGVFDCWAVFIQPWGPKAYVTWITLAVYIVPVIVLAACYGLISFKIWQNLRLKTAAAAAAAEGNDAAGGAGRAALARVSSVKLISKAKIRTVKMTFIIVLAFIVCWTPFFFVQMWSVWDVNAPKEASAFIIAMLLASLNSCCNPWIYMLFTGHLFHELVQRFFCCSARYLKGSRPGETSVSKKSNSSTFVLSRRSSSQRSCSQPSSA
Description: (§1) Uterotonic activity against OT receptor in Wistar rat in absence of magnesium. It is filed as functional. In outline: (§2)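 Isolated uterus from female Wistar rats estrogenized 48 h beforehand, tested in vitro without magnesium ions. Synthetic oxytocin served as standard. Dose-response curves from single administrations or cumulative dosing without washing. Values are means of three to five separate experiments.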
`CC(C)[C@@H]1NC(=O)[C@H](C)N(Cc2ccccc2)C(=O)[C@H](Cc2ccc(O)cc2)NC(=O)CC2(CCCCC2)SSC[C@H](C(=O)N2CCC[C@H]2C(=O)N[C@@H](CCCN=C(N)N)C(=O)NCC(N)=O)NC(=O)[C@H](CC(N)=O)NC1=O`: the Activity amounted to 0 IU/mg.

In a further assay the target is T2, Oxytocin receptor (Rattus norvegicus, UniProt P70536).
T2 sequence (P70536 whole entry): T1 sequence (whole entry)
The description is as §1. The class given is functional. In a few lines: as §2
For `NC(=O)CC[C@@H]1NC(=O)[C@H](Cc2ccccc2)NC(=O)[C@H](Cc2ccc(O)cc2)NC(=O)[C@@](N)(CO)CSSC[C@@H](C(=O)N2CCC[C@H]2C(=O)N[C@@H](CCCN=C(N)N)C(=O)NCC(N)=O)NC(=O)[C@H](CC(N)=O)NC1=O` [listing 1 of 2 here], the pA2 is 6.4.
Consider `CC(C)C[C@H](NC(=O)[C@@H]1CCCN1C(=O)[C@@H]1CSSCCC(=O)N2CCN(C(=O)[C@@H]2Cc2ccccc2)[C@@H](Cc2ccccc2)C(=O)N[C@@H](CCC(N)=O)C(=O)N[C@@H](CC(N)=O)C(=O)N1)C(=O)NCC(N)=O` [listing 1 of 2 here], for which the pA2 is 6.5.
With `CC(C)C[C@H](NC(=O)[C@@H]1CCCN1C(=O)[C@@H]1CSSC[C@H](N)C(=O)N2CCN(C(=O)[C@@H]2Cc2ccccc2)[C@@H](Cc2ccccc2)C(=O)N[C@@H](CCC(N)=O)C(=O)N[C@@H](CC(N)=O)C(=O)N1)C(=O)NCC(N)=O` [listing 1 of 2 here], the pA2 worked out at 6.82.
Molecule `CC(C)C[C@H](NC(=O)[C@@H]1CCCN1C(=O)[C@@H]1CSSC2(CCCCC2)CC(=O)N2CCN(C(=O)[C@@H]2Cc2ccccc2)[C@@H](Cc2ccccc2)C(=O)N[C@@H](CCC(N)=O)C(=O)N[C@@H](CC(N)=O)C(=O)N1)C(=O)NCC(N)=O` [listing 1 of 2 here] returned a pA2 of 6.72.

For the next assay, the species on record is Rattus norvegicus. The experiment in a line: Antidiuretic activity against V2 receptor in Wistar rat at antidiuresis half life of 60 min. It is filed as functional, Urine.
`CC(C)C[C@H](NC(=O)[C@@H]1CCCN1C(=O)[C@@H]1CSSC2(CCCCC2)CC(=O)N2CCN(C(=O)[C@@H]2Cc2ccccc2)[C@@H](Cc2ccccc2)C(=O)N[C@@H](CCC(N)=O)C(=O)N[C@@H](CC(N)=O)C(=O)N1)C(=O)NCC(N)=O` [listing 2 of 2 here] gave an Activity of under 0.04 IU/mg.
Still for that read-out and setting: to `NC(=O)CC[C@@H]1NC(=O)[C@H](Cc2ccccc2)NC(=O)[C@H](Cc2ccc(O)cc2)NC(=O)[C@@](N)(CO)CSSC[C@@H](C(=O)N2CCC[C@H]2C(=O)N[C@@H](CCCN=C(N)N)C(=O)NCC(N)=O)NC(=O)[C@H](CC(N)=O)NC1=O` [listing 2 of 2 here] belongs 4.5 IU/mg; to `CC(C)[C@@H]1NC(=O)[C@H](C)N(Cc2ccccc2)C(=O)[C@H](Cc2ccc(O)cc2)NC(=O)[C@@H](N)CSSC[C@@H](C(=O)N2CCC[C@H]2C(=O)N[C@@H](CCCN=C(N)N)C(=O)NCC(N)=O)NC(=O)[C@H](CC(N)=O)NC1=O`, under 0.04 IU/mg; to `CC(C)[C@@H]1NC(=O)[C@H](C)N(Cc2ccccc2)C(=O)[C@H](Cc2ccc(O)cc2)NC(=O)CCSSC[C@@H](C(=O)N2CCC[C@H]2C(=O)N[C@@H](CCCN=C(N)N)C(=O)NCC(N)=O)NC(=O)[C@H](CC(N)=O)NC1=O`, under 0.04 IU/mg.
In turn, `CC(C)[C@@H]1NC(=O)[C@H](C)N(Cc2ccccc2)C(=O)[C@H](Cc2ccc(O)cc2)NC(=O)CC2(CCCCC2)SSC[C@@H](C(=O)N2CCC[C@H]2C(=O)N[C@@H](CCCN=C(N)N)C(=O)NCC(N)=O)NC(=O)[C@H](CC(N)=O)NC1=O` had an Activity of under 0.04 IU/mg.
Still for that read-out and setting: to `CC(C)C[C@H](NC(=O)[C@@H]1CCCN1C(=O)[C@@H]1CSSCCC(=O)N2CCN(C(=O)[C@@H]2Cc2ccccc2)[C@@H](Cc2ccccc2)C(=O)N[C@@H](CCC(N)=O)C(=O)N[C@@H](CC(N)=O)C(=O)N1)C(=O)NCC(N)=O` [listing 2 of 2 here] belongs under 0.04 IU/mg; to `CC(C)C[C@H](NC(=O)[C@@H]1CCCN1C(=O)[C@@H]1CSSC[C@H](N)C(=O)N2CCN(C(=O)[C@@H]2Cc2ccccc2)[C@@H](Cc2ccccc2)C(=O)N[C@@H](CCC(N)=O)C(=O)N[C@@H](CC(N)=O)C(=O)N1)C(=O)NCC(N)=O` [listing 2 of 2 here], under 0.04 IU/mg.

In a further assay the target is Vasopressin V1a receptor (Rattus norvegicus) (UniProt P30560). The experiment in a line: Pressor activity against V1a receptor in Wistar rat.
Vasopressin V1a receptor (Rattus norvegicus), sequence (P30560 whole entry, looked up): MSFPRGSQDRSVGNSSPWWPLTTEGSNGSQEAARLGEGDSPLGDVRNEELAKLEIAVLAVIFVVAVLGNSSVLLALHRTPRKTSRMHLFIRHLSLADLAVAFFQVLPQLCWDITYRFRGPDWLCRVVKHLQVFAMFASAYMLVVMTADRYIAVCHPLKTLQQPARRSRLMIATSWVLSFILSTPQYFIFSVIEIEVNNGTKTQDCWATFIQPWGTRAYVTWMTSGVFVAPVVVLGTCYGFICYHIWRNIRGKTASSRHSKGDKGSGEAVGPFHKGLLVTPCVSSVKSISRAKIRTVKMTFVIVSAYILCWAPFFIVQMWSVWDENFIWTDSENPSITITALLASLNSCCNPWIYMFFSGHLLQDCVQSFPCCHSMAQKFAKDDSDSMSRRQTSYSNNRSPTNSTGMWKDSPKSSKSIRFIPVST
`CC(C)C[C@H](NC(=O)[C@@H]1CCCN1C(=O)[C@H]1CSSCCC(=O)N2CCN(C(=O)[C@@H]2Cc2ccccc2)[C@@H](Cc2ccccc2)C(=O)N[C@@H](CCC(N)=O)C(=O)N[C@@H](CC(N)=O)C(=O)N1)C(=O)NCC(N)=O` showed a pressor activity of 0 IU/mg.
`CC(C)[C@@H]1NC(=O)[C@H](C)N(Cc2ccccc2)C(=O)[C@H](Cc2ccc(O)cc2)NC(=O)CC2(CCCCC2)SSC[C@H](C(=O)N2CCC[C@H]2C(=O)N[C@@H](CCCN=C(N)N)C(=O)NCC(N)=O)NC(=O)[C@H](CC(N)=O)NC1=O` came in with a pressor activity of 0 IU/mg.
The same measure, in the same setting: to `CC(C)[C@@H]1NC(=O)[C@H](C)N(Cc2ccccc2)C(=O)[C@H](Cc2ccc(O)cc2)NC(=O)[C@H](N)CSSC[C@H](C(=O)N2CCC[C@H]2C(=O)N[C@@H](CCCN=C(N)N)C(=O)NCC(N)=O)NC(=O)[C@H](CC(N)=O)NC1=O` belongs 0 IU/mg; to `CC(C)C[C@H](NC(=O)[C@@H]1CCCN1C(=O)[C@H]1CSSC2(CCCCC2)CC(=O)N2CCN(C(=O)[C@@H]2Cc2ccccc2)[C@@H](Cc2ccccc2)C(=O)N[C@@H](CCC(N)=O)C(=O)N[C@@H](CC(N)=O)C(=O)N1)C(=O)NCC(N)=O`, 0 IU/mg; to `CC(C)[C@@H]1NC(=O)[C@H](C)N(Cc2ccccc2)C(=O)[C@H](Cc2ccc(O)cc2)NC(=O)CCSSC[C@H](C(=O)N2CCC[C@H]2C(=O)N[C@@H](CCCN=C(N)N)C(=O)NCC(N)=O)NC(=O)[C@H](CC(N)=O)NC1=O`, 0 IU/mg.
Consider `CC(C)C[C@H](NC(=O)[C@@H]1CCCN1C(=O)[C@H]1CSSC[C@@H](N)C(=O)N2CCN(C(=O)[C@@H]2Cc2ccccc2)[C@@H](Cc2ccccc2)C(=O)N[C@@H](CCC(N)=O)C(=O)N[C@@H](CC(N)=O)C(=O)N1)C(=O)NCC(N)=O`, for which the pressor activity worked out at 0 IU/mg.
Still for that read-out and setting: to `NC(=O)CC[C@@H]1NC(=O)[C@H](Cc2ccccc2)NC(=O)[C@H](Cc2ccc(O)cc2)NC(=O)[C@@](N)(CO)CSSC[C@H](C(=O)N2CCC[C@H]2C(=O)N[C@@H](CCCN=C(N)N)C(=O)NCC(N)=O)NC(=O)[C@H](CC(N)=O)NC1=O` belongs 0.18 IU/mg.

The species entered for the next assay is Rattus norvegicus. The experiment in a line: Antidiuretic activity against V2 receptor in Wistar rat at antidiuresis half life of 200 min. It is filed as functional, Urine.
In turn, `NC(=O)CC[C@@H]1NC(=O)[C@H](Cc2ccccc2)NC(=O)[C@H](Cc2ccc(O)cc2)NC(=O)[C@@](N)(CO)CSSC[C@@H](C(=O)N2CCC[C@H]2C(=O)N[C@@H](CCCN=C(N)N)C(=O)NCC(N)=O)NC(=O)[C@H](CC(N)=O)NC1=O` [listing 2 of 2 here] registered an Activity of 22.5 IU/mg.
